We go through 36 compounds from ChEMBL document CHEMBL3804792, “Discovery and analgesic evaluation of 8-chloro-1,4-dihydropyrido[2,3-b]pyrazine-2,3-dione as a novel potent d-amino acid oxidase inhibitor” (Eur J Med Chem, 2016).

Activity calls are given as the source filed them.

For data set [1], the target named is D-amino-acid oxidase (Sus scrofa, UniProt P00371). Nature of the data set: Inhibition of DAAO in porcine kidney homogenate using D-alanine as substrate assessed as pyruvate production incubated for 5 mins by microplate reader analysis.
Data set [2] concerns the target D-amino-acid oxidase (Homo sapiens, UniProt P14920). Nature of the data set: Inhibition of human recombinant DAAO using D-alanine as substrate assessed as pyruvate production incubated for 60 mins by microplate reader analysis.
Data set [3] has as its target D-amino-acid oxidase (Rattus norvegicus, UniProt O35078). In words: Inhibition of rat spinal DAAO using D-alanine as substrate assessed as pyruvate production incubated for 60 mins by microplate reader analysis.
The test system of data set [4] is Rattus norvegicus. In words: Analgesic activity in Wistar rat assessed as inhibition of NMDA-induced pain at 0.1 ug, it administered 30 mins prior to NMDA challenge measured for 10 mins. Type of data set: functional. The method in brief:
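Male Wistar rats (180-250 g), n = 6 per group, with intrathecal lumbar PE-10 catheters checked by lidocaine paralysis. Dosed 0.1 µg intrathecally 30 min before 5 nmol NMDA given intrathecally. Duration of scratching, biting and licking recorded for 10 min immediately after NMDA. Saline (10 µL) group as control. One-way ANOVA with Student-Newman-Keuls test.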

Data set [5] can be described thus: Apparent oral bioavailability in Swiss mouse at 10 mg/kg administered as oral gavage. Type of data set: ADME, organism-based. Conditions: in vivo, read-out: Fapp.
Data set [6] has as its system Rattus norvegicus. Nature of the data set: Analgesic activity in Wistar rat assessed as inhibition of NMDA-induced pain at 10 ug, it administered 30 mins prior to NMDA challenge measured for 10 mins. Type of data set: functional, organism-based. In outline: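 Male Wistar rats with lumbar intrathecal PE-10 catheters, placement checked by lidocaine-induced hind-limb paralysis; n = 6 per group. Intrathecal saline, MK-801 or compound 30 min before intrathecal NMDA (5 nmol). Scratching, biting and licking duration recorded for 10 min; means ± S.E.M., one-way ANOVA with Student-Newman-Keuls test versus saline.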

The species named for data set [7] is Rattus norvegicus. In words: Analgesic activity in Wistar rat spinal nerve ligation-induced neuropathic pain model assessed as reduction in heat hyperalgesia assessed as increase in ipsilateral paw withdrawal response at 30 ug, it measured after 1 hr. In kind it is functional. The method in brief:
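Spinal nerve-ligated male Wistar rats, intrathecally catheterised; only those with ipsilateral withdrawal threshold <8 g were used. After intrathecal dosing, radiant heat was applied to the plantar hind paw and withdrawal latency read, cut-off 20 s. Each paw tested three times at 10-min intervals and averaged. n = 6. Read at 0.5, 1, 2 and 4 h.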

Data set [8] deals with Rattus norvegicus. In words: Analgesic activity in it dosed Wistar rat assessed as inhibition of formalin-induced paw flinch response in tonic phase administered as bolus injection 30 mins prior to formalin challenge measured from 10 to 90 mins relative to normal saline control. In kind it is functional. In outline: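 Intrathecally catheterised male Wistar rats, n = 6 per group. A bolus of 0.1-3 µg was given intrathecally 30 min before 50 µL of 5% formalin s.c. into the dorsal right hindpaw. Flinches counted in 1-min epochs at 10-min intervals over 90 min. […] Saline (10 µL) group as control.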

For data set [9], the system named is Mus musculus. In words: Analgesic activity in sc dosed Swiss mouse assessed as inhibition of formalin-induced tonic pain administered 30 mins prior to formalin challenge measured from 20 to 40 mins relative to normal saline control. In kind it is functional. In outline: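 Male Swiss mice, n = 6 per group. Dosed s.c. at 0.3-30 mg/kg in saline (10 mL/kg) 30 min before 10 µL of 5% formalin s.c. into the dorsal right hindpaw. Licking/biting time was pooled over 20-40 min as tonic pain. Values compared with saline control. Emax and ED50 taken from the dose-response. One-way ANOVA with Student-Newman-Keuls test.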

The test system of data set [10] is Mus musculus. Nature of the data set: Analgesic activity in Swiss mouse assessed as inhibition of formalin-induced acute pain at 0.3 to 10 mg/kg, sc administered 30 mins prior to formalin challenge measured within 5 mins relative to normal saline control. Type of data set: functional, organism-based. The method in brief: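 Male Swiss mice (18e22 g), n = 6 per group; saline (10 mL/kg) or compound sc 30 min before 10 µL 5% formalin in 0.9% saline sc into dorsal right hindpaw. Licking/biting duration manually pooled over 0–5 min (acute phase) and compared with saline group; one-way ANOVA with Student-Newman-Keuls post-hoc test.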

The species named for data set [11] is Rattus norvegicus. Nature of the data set: Effect on contralateral paw withdrawal in Wistar rat spinal nerve ligation-induced neuropathic pain model at 30 ug, it measured after 0.5 to 4 hrs. Type of data set: ADME, organism-based. The conditions noted are these: in vivo, icv_or_intrathecal. The method in brief:
(§1)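 Spinal nerve-ligated male Wistar rats, included only with ipsilateral withdrawal threshold < 8 g and no major impairment, dosed intrathecally. Mechanical thresholds (von Frey monofilaments on a metal grid) and radiant-heat paw withdrawal latency (20 s cut-off, mean of three trials 10 min apart) measured on both paws before and 0.5, 1, 2, 4 h after dosing. Thresholds converted to % MPE; two-way ANOVA.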

For data set [12], the species on record is Rattus norvegicus. In words: Analgesic activity in Wistar rat spinal nerve ligation-induced neuropathic pain model assessed as reduction in mechanical allodynia assessed as increase in ipsilateral paw withdrawal response at 30 ug, it measured after 0.5 to 4 hrs. In kind it is functional, organism-based. In outline:
as §1

Data set [13] has as its system Rattus norvegicus. Nature of the data set: Analgesic activity in Wistar rat assessed as inhibition of formalin-induced paw flinch response in acute phase up to 3 ug, it administered as bolus injection 30 mins prior to formalin challenge measured within 10 mins relative to normal saline control. Type of data set: functional, organism-based. The method in brief: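 Intrathecally catheterized male Wistar rats (n = 6 per group) got a bolus of saline (10 µL) or compound (0.1–3 µg) 30 min before 50 µL 5% formalin sc into dorsal right hindpaw. Flinches counted in 1-min epochs every 10 min for 90 min; acute phase is the first 10 min. Compared with saline by one-way ANOVA and Student-Newman-Keuls test.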

The test system of data set [14] is Mus musculus. In words: Attenuation of morphine analgesic tolerance in Swiss mouse assessed as latency of licking/biting/jumping at 10 ug, it bid coadministered with morphine at 12 hr intervals for 7 days by hot-plate test. Type of data set: functional, organism-based. The method in brief: (§2)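 Swiss mice (n = 6 per group) received intrathecal saline, morphine, or compound (10 µg) plus morphine twice daily, 12 h apart, for 7 days. On day 8, a single intrathecal saline or compound dose was given 15 min before saline or morphine challenge. Hot plate at 55 ± 0.1 °C with 40 s cut-off; lick/bite/jump latency read before and 0.5, 1, 2 h after injection on days 1, 3, 5, 7, 8. AUC0–2 h analysed by two-way ANOVA with Student-Newman-Keuls test.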

For data set [15], the species on record is Rattus norvegicus. Nature of the data set: Analgesic activity in Wistar rat spinal nerve ligation-induced neuropathic pain model assessed as reduction in heat hyperalgesia assessed as increase in ipsilateral paw withdrawal response at 30 ug, it measured after 0.5 to 4 hrs. Type of data set: functional, organism-based. The method in brief: as §1
Data set [16] is filed under the species Rattus norvegicus. Nature of the data set: Analgesic activity in Wistar rat spinal nerve ligation-induced neuropathic pain model assessed as reduction in mechanical allodynia assessed as increase in ipsilateral paw withdrawal response at 30 ug, it measured after 1 hr. In kind it is functional. In outline: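 Spinal nerve-ligated male Wistar rats, intrathecally catheterised; only rats with threshold <8 g and no major impairment were included. After intrathecal dosing, ipsilateral hind-limb withdrawal threshold to monofilaments was measured on a metal grid after ≥30 min acclimation, at 0.5, 1, 2 and 4 h. n = 6. Results converted to %MPE against baseline.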

Data set [17] has as its system Mus musculus. In words: Reversal of morphine analgesic tolerance in 10 ug, it BID for 7 days morphine pre-treated Swiss mouse assessed as latency of licking/biting/jumping at 10 ug, it administered as single bolus injection 15 mins prior to morphine challenge on day 8 by hot-plate test. Type of data set: functional, organism-based. In outline:
as §2

Data set [18] relates to Mus musculus. Nature of the data set: Analgesic activity in Swiss mouse assessed as inhibition of formalin-induced tonic pain at 10 mg/kg administered as oral gavage 30 mins prior to formalin challenge measured from 20 to 40 mins relative to normal saline control. Type of data set: functional. Also on record: scale not given: the % may be the effect or the level left. In outline: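 Fasted male Swiss mice (18-22 g), n = 6. Dosed 10 mg/kg by oral gavage 30 min before 10 µL of 5% formalin in 0.9% saline injected s.c. into the dorsal right hindpaw. Licking/biting duration was scored manually and pooled over 20-40 min as tonic pain. Drug dissolved in normal saline at pH 7.3-7.5. Compared with a saline control group.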

Chain of D-amino-acid oxidase (Rattus norvegicus, UniProt O35078) (O35078 whole entry): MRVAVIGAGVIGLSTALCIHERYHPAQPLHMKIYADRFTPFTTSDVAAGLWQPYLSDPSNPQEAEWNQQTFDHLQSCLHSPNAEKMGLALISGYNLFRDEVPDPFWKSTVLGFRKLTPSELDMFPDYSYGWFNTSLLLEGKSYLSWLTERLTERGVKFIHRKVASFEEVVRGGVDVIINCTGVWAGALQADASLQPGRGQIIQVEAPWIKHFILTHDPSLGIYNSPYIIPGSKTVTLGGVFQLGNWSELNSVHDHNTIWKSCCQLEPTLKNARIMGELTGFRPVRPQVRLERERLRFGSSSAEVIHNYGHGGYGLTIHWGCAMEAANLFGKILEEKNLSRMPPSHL
Chain of D-amino-acid oxidase (Sus scrofa, UniProt P00371) (P00371 whole entry): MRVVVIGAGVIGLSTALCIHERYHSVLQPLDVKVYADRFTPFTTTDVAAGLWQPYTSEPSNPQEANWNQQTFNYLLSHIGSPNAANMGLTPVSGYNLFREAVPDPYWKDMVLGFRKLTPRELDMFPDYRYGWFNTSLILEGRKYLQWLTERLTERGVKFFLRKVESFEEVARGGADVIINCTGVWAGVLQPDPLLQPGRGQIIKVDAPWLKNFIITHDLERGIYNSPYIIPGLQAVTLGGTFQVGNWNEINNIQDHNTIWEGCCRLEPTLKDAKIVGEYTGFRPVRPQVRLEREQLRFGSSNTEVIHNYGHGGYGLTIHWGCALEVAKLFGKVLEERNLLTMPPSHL
Chain of D-amino-acid oxidase (Homo sapiens, UniProt P14920) (P14920 whole entry): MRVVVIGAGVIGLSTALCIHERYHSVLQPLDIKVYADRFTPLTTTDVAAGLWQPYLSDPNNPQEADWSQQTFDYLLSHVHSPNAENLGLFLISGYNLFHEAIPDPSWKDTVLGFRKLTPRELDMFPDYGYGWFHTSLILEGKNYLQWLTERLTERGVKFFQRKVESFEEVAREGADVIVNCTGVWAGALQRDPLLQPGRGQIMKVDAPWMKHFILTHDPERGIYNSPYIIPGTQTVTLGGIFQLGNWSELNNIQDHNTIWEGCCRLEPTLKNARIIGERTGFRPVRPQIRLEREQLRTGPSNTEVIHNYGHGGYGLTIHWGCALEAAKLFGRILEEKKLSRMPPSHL

On to `O=c1[nH]c2nccc(Br)c2[nH]c1=O`, for which the results for the 50% inhibitory concentration (IC50) in data set [1], in data set [2] and in [3] were 0.22 µM, 2.24 µM and 2.24 µM, respectively.

`Oc1nc2cc(Br)cnc2nc1O`: the half-maximal inhibitory concentration (IC50) in data set [1] is 12.4 µM.

Take `O=c1[nH]c2nccc(Oc3ccccc3)c2[nH]c1=O`: the IC50 in [1] was above 1000 µM.

Take `O=c1[nH]c2ccc(OCCc3ccccc3)nc2[nH]c1=O`: in [1], the IC50 was above 300 µM.

Consider `Oc1noc2cc(Cl)ccc12`, for which the IC50 in data set [1] was 0.21 µM; in data set [3] it was 0.09 µM.

With `O=c1[nH]c2ncc(Cl)c(Cl)c2[nH]c1=O`, the IC50 in [1] was found to be 0.65 µM.

`CCOc1ccnc2[nH]c(=O)c(=O)[nH]c12`: in data set [1], the IC50 was above 100 µM.

`O=c1[nH]c2ncc(Cl)c(Br)c2[nH]c1=O`: the concentration for half-maximal inhibition (IC50) in [1] was found to be 0.24 µM; in data set [2], 1.38 µM; in data set [3], 7.99 µM.

Consider `Oc1nc2cc(C(F)(F)F)cnc2nc1O`, for which the half-maximal inhibitory concentration (IC50) in data set [1] was 22.9 µM.

Regarding `O=c1[nH]c2ncc(Br)c(Br)c2[nH]c1=O`, in [1], the IC50 amounted to 0.53 µM.

As to `Cc1cnc2nc(O)c(O)nc2c1`, in data set [1], the IC50 is 36.7 µM.

On to `Cc1c(Br)cnc2nc(O)c(O)nc12`, for which the half-inhibitory concentration (IC50) in [1] is 0.4 µM.

Turning to `Oc1nc2cccnc2nc1O`, in [1], the IC50 turned out to be 5.7 µM.

As for `COC(=O)c1cnc2[nH]c(=O)c(=O)[nH]c2c1`, the IC50 in data set [1] is above 1000 µM.

In the case of `O=c1[nH]c2cc(F)cnc2[nH]c1=O`, the IC50 in data set [1] came to 0.46 µM.

For the compound `O=c1[nH]c2nccc(OCCCc3ccccc3)c2[nH]c1=O`, in data set [1], the IC50 is above 300 µM.

Regarding `O=c1[nH]c2nccc(OCCc3ccccc3)c2[nH]c1=O`, in [1], the IC50 was above 300 µM.

Consider `CCc1ccnc2[nH]c(=O)c(=O)[nH]c12`, for which the IC50 in data set [1] came out at 2.4 µM.

For `Oc1nc2ccccc2nc1O`, in data set [1], the IC50 worked out at 33.6 µM.

For the compound `O=c1[nH]c2nccc(OCc3ccccc3)c2[nH]c1=O`, in data set [1], the half-inhibitory concentration (IC50) was above 300 µM.

Take `O=c1[nH]c2nccc(C(F)(F)F)c2[nH]c1=O`: the 50% inhibitory concentration (IC50) in data set [1] is 0.52 µM.

Turning to `Oc1nc2cc(Cl)cnc2nc1O`, in data set [1], the 50% inhibitory concentration (IC50) is 6.7 µM.

Turning to `COc1ccnc2[nH]c(=O)c(=O)[nH]c12`, the IC50 in data set [1] amounted to 85.7 µM.

Take `Cc1ccnc2[nH]c(=O)c(=O)[nH]c12`: the IC50 in [1] was 0.63 µM.

For the compound `Cc1ccc2nc(O)c(O)nc2n1`, the IC50 in data set [1] was 17.7 µM.

Regarding `C[C@]12N[C@H](Cc3ccccc31)c1ccccc12` [DIZOCILPINE], in [4], the “inhibition (INH)” value is on record as 80%.

Take `Cc1c(Cl)cnc2nc(O)c(O)nc12`: the IC50 in [1] worked out at 0.26 µM; in data set [2] it was 1.13 µM; in [3], 4.16 µM.

Consider `COc1ccc2nc(O)c(O)nc2n1`, for which the 50% inhibitory concentration (IC50) in data set [1] is above 100 µM.

With `O=C(O)c1cnc2[nH]c(=O)c(=O)[nH]c2c1`, the 50% inhibitory concentration (IC50) in data set [1] is above 1000 µM.

Regarding `CC(C)Oc1ccnc2[nH]c(=O)c(=O)[nH]c12`, the concentration for half-maximal inhibition (IC50) in data set [1] is above 100 µM.

Turning to `O=c1[nH]c2ncc(Br)c(Cl)c2[nH]c1=O`, the IC50 in [1] is 0.48 µM.

With `O=c1[nH]c2ccc(OCc3ccccc3)nc2[nH]c1=O`, the IC50 in data set [1] is above 300 µM.

In the case of `CCOc1ccc2[nH]c(=O)c(=O)[nH]c2n1`, the IC50 in data set [1] is above 100 µM.

Turning to `Oc1nc2ccc(Cl)nc2nc1O`, the half-maximal inhibitory concentration (IC50) in data set [1] was 20.3 µM.

Regarding `O=c1[nH]c2nccc(Cl)c2[nH]c1=O`, in data set [5], the bioavailability is 30%. In addition, the result in data set [6], in [10] and in data set [13] was inactive. For the same compound, the MPE in data set [7] is 80.8%; in [16], 54.4%. Also, the IC50 stood at 0.18 µM in data set [1], 0.21 µM in data set [2] and 0.14 µM in [3]. The Activity entry in data set [8] is “Dose-dependent effect”; in data set [9] it was “Dose-dependent effect”; in data set [11], “Non-toxic”; in [18], 30%. Further, the values for the ED50 in data set [8] and in data set [9] were 0.25 µg and 1.8 mg/kg, respectively. Further, the Emax was 67.1% in [8] (Rattus norvegicus, Wistar) and 49% in data set [9]. Further, the result in data set [12], in [14], in [15] and in [17] was Active.

Turning to `Cc1c(F)cnc2[nH]c(=O)c(=O)[nH]c12`, the values for the half-maximal inhibitory concentration (IC50) in data set [1], in [2] and in data set [3] were 0.15 µM, 0.34 µM and 0.15 µM, respectively.
